Converted amounts (≈) assume the structure as drawn. The source made the active and inactive calls. The rule behind the calls is not given here.
Tests used:
[1] = system: Mycobacterium tuberculosis; assay: Antibacterial activity against Mycobacterium tuberculosis H37Rv after 7 days by resazurin microtiter assay; format: functional; settings: 168 h
In short: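 M. tuberculosis H37Rv grown at 37 °C in 7H9 with 10% OADC to mid-log (OD600 0.4-0.6), adjusted to McFarland no.1 and diluted 1:20. Compounds from DMSO stocks serially diluted in 7H9/OADC to final 0.39-100 µg/mL; rifampicin 0.004-1 µg/mL as control. After 7 days at 37 °C, 0.01% resazurin added; fluorescence (530/590 nm) read 24 h later.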

[2] = system: Mycobacterium tuberculosis; assay: Binding affinity to Mycobacterium tuberculosis CYP121A1 assessed as red shift in heme soret peak up to 250 uM by UV-visible spectrophotometric titration method
In short: (§1)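 Purified CYP121A1 (3-4 μM) titrated at 28 °C in 100 mM KPi, 200 mM KCl, 0.004% Triton X-100, pH 7.85, with small aliquots of ligand from DMSO stocks. UV-visible spectra recorded 250-800 nm. Difference spectra give peak-minus-trough absorbance change, plotted against [ligand]. Kd obtained by hyperbolic or Hill fit, averaged over triplicate titrations.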

[3] = Binding affinity to Mycobacterium tuberculosis CYP121A1 by UV-visible spectrophotometric titration method; in short: as §1
[4] = system: Mycobacterium tuberculosis; assay: Binding affinity to Mycobacterium tuberculosis CYP121A1 assessed as red shift in heme soret peak up to 500 uM by UV-visible spectrophotometric titration method; in short: as §1
[5] = system: Mycobacterium tuberculosis; assay: Binding affinity to Mycobacterium tuberculosis CYP121A1 assessed as red shift in heme soret peak up to 300 uM by UV-visible spectrophotometric titration method; in short: as §1
[6] = system: Mycobacterium tuberculosis; assay: Binding affinity to Mycobacterium tuberculosis CYP121A1 assessed as blue shift in heme soret peak up to 1750 uM by UV-visible spectrophotometric titration method; in short: as §1

SMILES | MIC90 [1] | Activity [2] | Kd [3] | Activity [4] | Activity [5] | Activity [6]
c1ccc(CN2CCN(Cc3ccccc3)C(Cn3ccnc3)C2)cc1 (stereo not given) | 50 µg/mL (≈ 144 µM) | – | – | – | – | –
O=C1CN(CCCn2ccnc2)CCN1Cc1ccc(Cl)cc1 | > 100 µg/mL | Active | 81.3 µM | – | – | –
O=C1CN(CCCn2ccnc2)CCN1Cc1ccc(Cl)cc1Cl | 100 µg/mL (≈ 272 µM) | – | 967 µM | – | – | –
COc1ccc(CN2CCN(CCCn3ccnc3)CC2=O)cc1 | > 100 µg/mL | – | 309 µM | Active | – | –
COc1cc(CN2CCN(Cc3cc(OC)cc(OC)c3)C(Cn3ccnc3)C2)cc(OC)c1 (stereo not given) | 12.5 µg/mL (≈ 26.8 µM) | – | 1440 µM | – | – | –
O=C(Cn1ccnc1)N1CCN(Cc2ccc(F)cc2)CC1 | > 100 µg/mL | – | 1140 µM | – | – | –
O=C(Cn1cncn1)N1CCN(Cc2ccc(F)cc2)CC1 | > 100 µg/mL | – | 960 µM | – | – | –
COc1ccc(CN2CCN(Cc3ccc(OC)cc3)C(Cn3cncn3)C2)cc1 (stereo not given) | 100 µg/mL (≈ 245 µM) | – | 1300 µM | – | – | –
O=C1CN(CCCn2ccnc2)CCN1Cc1ccc(F)cc1 | > 100 µg/mL | – | 226 µM | – | Active | –
O=C(Cn1cncn1)N1CCN(Cc2ccc(Cl)cc2Cl)CC1 | > 100 µg/mL | – | 417 µM | – | – | Active
c1ccc(CN2CCN(Cc3ccccc3)C(Cn3cncn3)C2)cc1 (stereo not given) | > 100 µg/mL | – | 1830 µM | – | – | –

— ChEMBL document CHEMBL4177709, “Design, synthesis and evaluation against Mycobacterium tuberculosis of azole piperazine derivatives as dicyclotyrosine (cYY) mimics” (Bioorg Med Chem, 2018)
